LMPTP block – blocks human LMPTP phosphatase; AID 651560; inhibition, % at 20 µM; recombinant LMPTP-A, OMFP fluorogenic substrate, fluorescence intensity; actives 0.22% (n = 360,000); P24666;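 active means compounds that cut the enzyme signal by at least half of the control window in the single-dose screen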;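 further: plate controls were DMSO wells with enzyme plus substrate for no effect and substrate without enzyme for full effect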
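Assay system: LMPTP-A enzyme. Input: 0.625 nM LMPTP-A final. Probe or stimulus: 400 µM OMFP. Compound dosing: single 20 µM dose. Schedule: 50 min dark incubation at room temperature. Detection: fluorescence intensity of OMFP turnover product. Read-out: percent inhibition versus substrate-only and uninhibited controls. Benchmarks: no-enzyme low control, uninhibited high control.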
CSN deneddyl inh – CSN deneddylation inhibition. Q92905. Purified CSN, SCF-Nedd8-OG deneddylation, fluorescence polarization. inhibition, % at 12.5 µM. actives 0.38% (n = 360,000). AID 651999;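 active means pattern-corrected inhibition above about 35%, with an unprinted fluorescence ratio check between 0.5 and 1.5, limit read from the data, passing the limit was not always enough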;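 further: 0% = enzyme with substrate and 100% = substrate without enzyme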
Target sequence (Q92905 whole entry, looked up, one chain of several): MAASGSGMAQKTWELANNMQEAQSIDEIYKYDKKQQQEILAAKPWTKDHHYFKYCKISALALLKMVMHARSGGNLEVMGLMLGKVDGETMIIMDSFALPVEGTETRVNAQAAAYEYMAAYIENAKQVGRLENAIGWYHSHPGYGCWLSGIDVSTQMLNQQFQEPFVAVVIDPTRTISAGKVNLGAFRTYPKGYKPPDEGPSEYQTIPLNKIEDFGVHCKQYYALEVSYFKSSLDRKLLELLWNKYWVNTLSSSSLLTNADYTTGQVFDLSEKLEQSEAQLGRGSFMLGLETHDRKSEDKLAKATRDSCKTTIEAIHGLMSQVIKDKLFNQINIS
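Test system: Human Csn5 produced in HEK293T cells | Compound: 12.5 µM single point | Times: 90 min, room temperature | Signal: Fluorescence polarization readout | Read-out basis: % inhibition of substrate cleavage by Csn5 | Controls: no-enzyme wells high, enzyme-with-substrate wells low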
DNMT1 inh – DNMT1 (human) enzyme inhibition; DNMT1 molecular beacon, Hinp1I cleavage, fluorescence; inhibition (reported as % activation of signal), % at 10 µM; AID 588458; actives 0.83% (n = 360,000); in the data active means inhibition above about 50%
Scp-1 inhibitor – blocks human Scp-1 phosphatase activity. Q9GZU7. Recombinant Scp1, phosphopeptide, malachite green phosphate absorbance. inhibition, % at 20 µM. actives 0.88% (n = 340,000). AID 493091;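 active means inhibition above about 50% at 20 µM, limit read from the data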;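 further: plate controls were DMSO wells with enzyme for no effect and wells lacking enzyme for full effect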
Target sequence (Q9GZU7 76-261 limits assumed): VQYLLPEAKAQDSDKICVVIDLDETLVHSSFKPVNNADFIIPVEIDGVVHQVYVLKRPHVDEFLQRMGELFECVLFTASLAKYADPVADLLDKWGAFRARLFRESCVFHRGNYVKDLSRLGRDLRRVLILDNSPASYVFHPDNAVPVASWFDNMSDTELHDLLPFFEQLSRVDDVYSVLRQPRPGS
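Incubation: 45 min enzyme reaction at room temperature / System: truncated SCP-1 phosphatase (76-261aa) / Reagent: Phospho 17-mer peptide substrate / Buffer or medium: Acidic Tris acetate buffer with magnesium and detergent / Signal: absorbance at 630 nm / Doses: one concentration, 20 µM, with 1.0% DMSO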
STEP inh – STEP (human) phosphatase inhibition | inhibition, % at 20 µM | recombinant STEP, OMFP fluorogenic substrate, fluorescence | P54829 | actives 0.25% (n = 360,000);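 active means inhibition at 20 µM, scaled per plate between control wells, above about 37%, limit read from the data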;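 further: 0% = DMSO with enzyme and substrate and 100% = substrate only without enzyme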
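Test system: STEP tyrosine phosphatase / Reagent: OMFP at 25 µM / Doses: 20 µM, 1% DMSO / Read-out: percent inhibition scaled to no-enzyme and uninhibited-enzyme controls, plate-pattern corrected / Detection: FITC-channel fluorescence of OMFP product / Medium: Bis-Tris buffer pH 6.0, 2.5 mM DTT, 0.005% Tween 20 / Schedule: 20 min at room temperature, dark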
SUMO1 PPI mod – modulators of human SUMO1-mediated protein-protein interactions; P63165; SUMO1 binding to a labelled peptide, TR-FRET, 1 h; inhibition, % at 20 µM; actives 0.33% (n = 360,000); in the data active means inhibition above about 37%
Target sequence (P63165 whole entry, looked up): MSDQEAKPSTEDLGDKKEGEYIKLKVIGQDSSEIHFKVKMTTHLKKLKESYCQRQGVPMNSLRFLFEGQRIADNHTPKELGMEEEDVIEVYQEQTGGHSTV
Scp1 confirm – Scp-1 (human) inhibition, single-dose confirmed. shares compounds with Scp-1 inhibitor. recombinant SCP-1 catalytic domain, phosphate release, malachite green absorbance. inhibition, % at 20 µM. actives 61% (n = 2,500);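 further: plate controls were DMSO with enzyme for no effect and buffer wells lacking enzyme for full effect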
MG interference – counter-screen for Scp-1 inhibitors: colorimetric interference; shares compounds with Scp-1 inhibitor; Colorimetric interference counterscreen, malachite green absorbance 630 nm; apparent inhibition (interference), % at 20 µM; 2,500 tested, under 10 active; AID 540313;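 further: compounds added after enzyme reaction finished so only phosphate colour detection is probed; plate controls were DMSO wells with completed Scp-1 reaction for no effect and substrate wells lacking enzyme for full effect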
Scp-1 Tm shift – binds human Scp-1, shifting its melting temperature; Recombinant SCP1, Sypro Orange thermal shift Tm; actives 25% (n = 1,500); thermal shift relative to vanadate control, % at 40 µM; shares compounds with Scp-1 inhibitor;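 active means substances whose mean melting-temperature shift, as a percentage of the reference inhibitor's shift, reaches about 5.3%, limit read from the data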;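 further: 0% = Tm of DMSO wells and 100% = Tm with sodium orthovanadate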
* = called active by the depositor; x = no result shown. Most compounds without a hit are left out; they make up all but 1.9% or so of the library.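 How the source made its calls, unless noted: active means inhibition of at least 30% at 20 µM; inactive means the rest.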

SMILES | LMPTP block | CSN deneddyl inh | DNMT1 inh | Scp-1 inhibitor | STEP inh | SUMO1 PPI mod | Scp1 confirm | MG interference | others
Cc1ccc(NC(=O)CCSCCC(=O)Nc2ccc(C)c(C)c2)cc1C | 1 | 3 | -1 | -6 | 2 | -1 | x | x
COc1ccc(N2CC(C(=O)Nc3nc4ccc(F)cc4s3)CC2=O)c(OC)c1 (stereo not drawn) | 0 | 4 | -5 | -5 | 1 | 3 | 7 | -7
CN(C)/C=C/c1oc2ccc(O)cc2c1[N+](=O)[O-] | 25 | -11 | -1 | 5 | 13 | -69 | x | x
O=C(Nc1cccc(-c2nc3cccnc3s2)c1)c1cccnc1Cl | -2 | 4 | 10 | -1 | -2 | -16 | x | x
O=C(CCCCCNC(=O)c1ccccc1)N/N=C/c1ccccc1O | -2 | -3 | 2 | -8 | -3 | 2 | x | x
O=C(Nc1ccc2ncccc2c1)c1ccccc1Cl | -2 | -3 | 3 | 57* | -4 | -1 | 5 | -11
Cc1ccc(S(=O)(=O)N2CCN(C(=O)c3cccc(-n4cccc4)c3)CC2)cc1 | 6 | 9 | 32 | 86* | 4 | 11 | 43* | -5 | Scp-1 Tm shift=0
CCN(CCCNC(=O)CNC(=O)c1nn(-c2ccc(OC)cc2)c(=O)c2ccccc12)c1cccc(C)c1 | 2 | 7 | -4 | -3 | 2 | 6 | x | x
O=C1CN(C(=O)/C=C/c2ccc(Br)cc2)CCN1 | 0 | 3 | -8 | -6 | -2 | -18 | x | x
N#C/C(=C\c1c(N(Cc2ccccc2)Cc2ccccc2)nc2ccccn2c1=O)C(N)=O | 1 | 0 | -3 | 56* | 2 | -20 | -13 | -9
COc1cccc(OCc2cc(C(=O)N(C)CCOc3ccc(C)cc3)no2)c1 | 4 | 3 | -1 | 55* | 4 | -1 | -19 | -22
COc1ccc(NS(=O)(=O)c2cccc(C(=O)NCc3ccccn3)c2)cc1 | -9 | -4 | -3 | -8 | 4 | -41 | x | x
CC/C(=N\NC(=O)C(N)=O)c1ccccc1O | -1 | -15 | 4 | -2 | 0 | -1 | x | x
O=C(Nc1ccccc1)C1=C[C@H](c2ccc3c(c2)OCO3)C[C@H](OCc2ccc(CO)cc2)O1 | 0 | 2 | -8 | -1 | -3 | 1 | x | x
Cn1c(SCc2cc(=O)n3cc(Br)ccc3n2)nnc1C1COc2ccccc2O1 (stereo not drawn) | 0 | 4 | 35 | 61* | 3 | -17 | 41* | -21 | Scp-1 Tm shift=-17
Cc1cccc(N(Cc2ccccc2)C(=O)c2ccc(CS(C)(=O)=O)cc2)c1 | 0 | 3 | 0 | -8 | -1 | 5 | x | x
COc1ccc([C@H]2CC(=O)C=C(c3ccnc4ccc(Cl)cc34)C2)cc1 | 2 | 2 | -6 | 59* | -1 | -15 | -4 | -5
Cc1c(-c2ccccc2)n[nH]c1C(=O)NN | -3 | 4 | 0 | -7 | -2 | 4 | x | x
COc1cc2oc(=O)cc(CN3CCCC3)c2cc1Cl | 0 | -4 | 2 | x | -3 | -7 | x | x
CCC(c1nnc(SCC(=O)Nc2c(F)cccc2F)n1Cc1ccccc1)N(C)C (stereo not drawn) | -2 | 5 | 0 | 1 | -3 | -2 | x | x
COc1ccc2c(c1)CCC(=O)[C@H](O)C[C@H](c1ccccc1)OC2=O | -1 | -4 | x | x | x | 1 | x | x
Cn1c(=O)c(=O)n(C)c2cc(S(=O)(=O)N3CCCC3C(=O)Nc3ccccc3F)ccc21 (stereo not drawn) | 0 | -3 | 0 | 0 | 0 | -1 | -7 | -7
O=C(/C=C/c1ccco1)NCC(=O)N/N=C/c1ccc([N+](=O)[O-])cc1 | 38 | 2 | 40 | 76* | 4 | -15 | 79* | -3 | Scp-1 Tm shift=6.6*
CC1(C)C(=O)Nc2ccccc2N1C(=O)COc1ccccc1C#N | 5 | -3 | 23 | 50* | 3 | 3 | 59* | -12 | Scp-1 Tm shift=3
COc1ccc(S(=O)(=O)N(C)C[C@H]2Oc3ccc(NS(=O)(=O)c4ccccc4)cc3C(=O)N([C@H](C)CO)C[C@@H]2C)cc1 | -1 | -2 | 0 | 59* | 0 | -6 | 5 | -10
SMILES | LMPTP block | CSN deneddyl inh | DNMT1 inh | Scp-1 inhibitor | STEP inh | SUMO1 PPI mod | Scp1 confirm | MG interference | others
O=C1NCCN1CCNS(=O)(=O)c1ccc(F)c(Cl)c1 | -1 | -2 | 2 | -7 | -1 | 3 | -18 | -15
O=C(CSc1nc2ccccc2c(=O)n1Cc1ccco1)NCc1ccco1 | 1 | 10 | 32 | 74* | 3 | 11 | 74* | -3 | Scp-1 Tm shift=-3
C/C=C\C=C\C(=O)N1CC2(CC(c3cccc(NC(=O)CC)c3)=NO2)C[C@H]1C(N)=O (stereo partly drawn) | -2 | 0 | -5 | 70* | 0 | 26 | 66* | -11 | Scp-1 Tm shift=-6
Cc1ccc(Cc2c(-c3cccc(Cl)c3)nc3ccc(C)cn23)cc1 | 7 | 11 | -5 | x | 0 | 6 | x | x
O=C(COC(=O)c1ccc(Cl)c(S(=O)(=O)N2CCCC2)c1)NCc1ccccc1 | 7 | 4 | 12 | 50* | 10 | 5 | 41* | -4 | Scp-1 Tm shift=-1
Cc1cccc(N2CCN(C(=O)CCCCCn3c(=S)[nH]c4ccc(N5CCOCC5)cc4c3=O)CC2)c1C | 5 | 5 | -4 | 82* | 8 | -30 | -13 | -19
O=c1c(O)c(-c2ccc(O)cc2)oc2cc(O)cc(O)c12 | 1 | 1 | 3 | 53* | -7 | -23 | 54* | -4 | Scp-1 Tm shift=9.2*
O=C(NNC(=O)c1ccccc1F)c1ccc(Cl)c(S(=O)(=O)N2CCOCC2)c1 | 0 | -4 | 3 | 57* | -2 | 7 | -12 | -13
COC(=O)[C@H](C)N1C/C=C\COc2c(Cl)cc(Cl)cc2S1(=O)=O | 0 | -3 | 4 | 4 | -1 | 6 | x | x
